How the values were obtained:
UO-31 = test: Growth inhibition of human UO31 cells assessed as cell growth at 10 uM after 48 hrs by sulforhodamine B assay; assay type: functional; conditions: UO-31, 48 h, read-out: Activity
In short: (§1)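 NCI 60-cell-line panel from nine tumour types (leukaemia, lung, colon, CNS, melanoma, ovarian, renal, prostate, breast). Each compound was added at one single concentration, and cultures were incubated for 48 h. Results are reported as percent growth inhibition.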

[1] = Inhibition of beta tubulin polymerisation in human HepG2 cells incubated for 2 hrs using TMB substrate by ELISA; assay type: cell-based; conditions: HepG2, 2 h
UACC-257 = test: Growth inhibition of human UACC257 cells assessed as cell growth at 10 uM after 48 hrs by sulforhodamine B assay; assay type: functional; conditions: UACC-257, 48 h, read-out: Activity; in short: as §1
TK-10 = test: Growth inhibition of human TK10 cells assessed as cell growth at 10 uM after 48 hrs by sulforhodamine B assay; assay type: functional; conditions: TK-10, 48 h, read-out: Activity; in short: as §1
SW-620 = test: Growth inhibition of human SW620 cells assessed as cell growth at 10 uM after 48 hrs by sulforhodamine B assay; assay type: functional; conditions: SW-620, 48 h, read-out: Activity; in short: as §1
MDA-MB-231 = test: Growth inhibition of human MDA-MB-231 cells assessed as cell growth at 10 uM after 48 hrs by sulforhodamine B assay; assay type: functional; conditions: MDA-MB-231, 48 h, read-out: Activity
In short: (§2)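 NCI 60-cell-line panel screen (nine cancer types). Compounds added at single concentration 10^-5 M, cultures incubated 48 h; growth inhibition percentages reported.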

MDA-MB-435 = test: Growth inhibition of human MDA-MB-435 cells assessed as cell growth at 10 uM after 48 hrs by sulforhodamine B assay; assay type: functional; conditions: MDA-MB-435, 48 h, read-out: Activity; in short: as §2
U-251 = test: Growth inhibition of human U251 cells assessed as cell growth at 10 uM after 48 hrs by sulforhodamine B assay; assay type: functional; conditions: U-251, 48 h, read-out: Activity; in short: as §1
OVCAR-4 = test: Growth inhibition of human OVCAR4 cells assessed as cell growth at 10 uM after 48 hrs by sulforhodamine B assay; assay type: functional; conditions: OVCAR-4, 48 h, read-out: Activity; in short: as §2
Malme-3M = test: Growth inhibition of human MALME-3M cells assessed as cell growth at 10 uM after 48 hrs by sulforhodamine B assay; assay type: functional; conditions: read-out: Activity; in short: as §2
SF-295 = test: Growth inhibition of human SF295 cells assessed as cell growth at 10 uM after 48 hrs by sulforhodamine B assay; assay type: functional; conditions: SF-295, 48 h, read-out: Activity; in short: as §2
A549 = test: Growth inhibition of human A549/ATCC cells assessed as cell growth at 10 uM after 48 hrs by sulforhodamine B assay; assay type: functional; conditions: A549, 48 h, read-out: Activity; in short: as §2
SF-268 = test: Growth inhibition of human SF268 cells assessed as cell growth at 10 uM after 48 hrs by sulforhodamine B assay; assay type: functional; conditions: SF-268, 48 h, read-out: Activity; in short: as §2
PC-3 = test: Growth inhibition of human PC3 cells assessed as cell growth at 10 uM after 48 hrs by sulforhodamine B assay; assay type: functional; conditions: PC-3, 48 h, read-out: Activity; in short: as §2
RPMI-8226 = test: Growth inhibition of human RPMI8226 cells assessed as cell growth at 10 uM after 48 hrs by sulforhodamine B assay; assay type: functional; conditions: RPMI-8226, 48 h, read-out: Activity; in short: as §2
CAKI-1 = test: Growth inhibition of human CAKI-1 cells assessed as cell growth at 10 uM after 48 hrs by sulforhodamine B assay; assay type: functional; conditions: CAKI-1, 48 h, read-out: Activity; in short: as §2
OVCAR-3 = test: Growth inhibition of human OVCAR3 cells assessed as cell growth at 10 uM after 48 hrs by sulforhodamine B assay; assay type: functional; conditions: OVCAR-3, 48 h, read-out: Activity; in short: as §2
ACHN = test: Growth inhibition of human ACHN cells assessed as cell growth at 10 uM after 48 hrs by sulforhodamine B assay; assay type: functional; conditions: read-out: Activity; in short: as §2
786-0 = test: Growth inhibition of human 786-0 cells assessed as cell growth at 10 uM after 48 hrs by sulforhodamine B assay; assay type: functional; conditions: 786-0, 48 h, read-out: Activity; in short: as §2
COLO 205 = test: Growth inhibition of human COLO205 cells assessed as cell growth at 10 uM after 48 hrs by sulforhodamine B assay; assay type: functional; conditions: COLO 205, 48 h, read-out: Activity; in short: as §2
RXF 393 = test: Growth inhibition of human RXF393 cells assessed as cell growth at 10 uM after 48 hrs by sulforhodamine B assay; assay type: functional; conditions: RXF 393, 48 h, read-out: Activity; in short: as §2
SF-539 = test: Growth inhibition of human SF539 cells assessed as cell growth at 10 uM after 48 hrs by sulforhodamine B assay; assay type: functional; conditions: SF-539, 48 h, read-out: Activity; in short: as §2
HepG2 = test: Inhibition of beta tubulin polymerisation in human HepG2 cells incubated for 2 hrs using TMB substrate by ELISA relative to untreated control; assay type: cell-based; design: concentration or dose not given beside the values; conditions: dose or concentration not given here
MDA-MB-468 = test: Growth inhibition of human MDA-MB-468 cells assessed as cell growth at 10 uM after 48 hrs by sulforhodamine B assay; assay type: functional; conditions: MDA-MB-468, 48 h, read-out: Activity; in short: as §2
SNB-19 = test: Growth inhibition of human SNB19 cells assessed as cell growth at 10 uM after 48 hrs by sulforhodamine B assay; assay type: functional; conditions: SNB-19, 48 h, read-out: Activity; in short: as §1
SNB-75 = test: Growth inhibition of human SNB75 cells assessed as cell growth at 10 uM after 48 hrs by sulforhodamine B assay; assay type: functional; conditions: SNB-75, 48 h, read-out: Activity; in short: as §1
SN12C = test: Growth inhibition of human SN12C cells assessed as cell growth at 10 uM after 48 hrs by sulforhodamine B assay; assay type: functional; conditions: read-out: Activity; in short: as §1
K562 = test: Growth inhibition of human K562 cells assessed as cell growth at 10 uM after 48 hrs by sulforhodamine B assay; assay type: functional; conditions: K562, 48 h, read-out: Activity; in short: as §2
HCC 2998 = test: Growth inhibition of human HCC2998 cells assessed as cell growth at 10 uM after 48 hrs by sulforhodamine B assay; assay type: functional; conditions: HCC 2998, 48 h, read-out: Activity; in short: as §2
UACC-62 = test: Growth inhibition of human UACC62 cells assessed as cell growth at 10 uM after 48 hrs by sulforhodamine B assay; assay type: functional; conditions: UACC-62, 48 h, read-out: Activity; in short: as §1
SK-MEL-5 = test: Growth inhibition of human SK-MEL-5 cells assessed as cell growth at 10 uM after 48 hrs by sulforhodamine B assay; assay type: functional; conditions: SK-MEL-5, 48 h, read-out: Activity; in short: as §2
SK-MEL-28 = test: Growth inhibition of human SK-MEL-28 cells assessed as cell growth at 10 uM after 48 hrs by sulforhodamine B assay; assay type: functional; conditions: SK-MEL-28, 48 h, read-out: Activity; in short: as §2

| SMILES | growth at 10 µM (UO-31) [%] | growth at 10 µM (UACC-257) [%] | growth at 10 µM (TK-10) [%] | growth at 10 µM (SW-620) [%] | growth at 10 µM (MDA-MB-231) [%] | growth at 10 µM (MDA-MB-435) [%] | growth at 10 µM (U-251) [%] | growth at 10 µM (OVCAR-4) [%] | growth at 10 µM (Malme-3M) [%] | growth at 10 µM (SF-295) [%] | growth at 10 µM (A549) [%] | growth at 10 µM (SF-268) [%] | growth at 10 µM (PC-3) [%] | growth at 10 µM (RPMI-8226) [%] | growth at 10 µM (CAKI-1) [%] | growth at 10 µM (OVCAR-3) [%] | growth at 10 µM (ACHN) [%] | growth at 10 µM (786-0) [%] | growth at 10 µM (COLO 205) [%] | growth at 10 µM (RXF 393) [%] | other results |
| --- | --- | --- | --- | --- | --- | --- | --- | --- | --- | --- | --- | --- | --- | --- | --- | --- | --- | --- | --- | --- | --- |
| CCOc1ccc(-n2nc(C(=O)Nc3ccccc3)nc2-c2cc(OC)c(OC)c(OC)c2)cc1 | 37.7 | 66.4 | 72.5 | 36.1 | 43.9 | 0.19 | 36.1 | 59.5 | 54.5 | 34 | 41.4 | 76.5 | 44.9 | 47.4 | 51.6 | 43.2 | 62.8 | 69.4 | 22.1 | 69.2 | IC50 [1]: 41.8 µM; growth at 10 µM (SF-539): 62%; inhibition (HepG2): 42.7%; growth at 10 µM (MDA-MB-468): 42.5%; growth at 10 µM (SNB-19): 55.8%; growth at 10 µM (SNB-75): 35.1% |
| CCOc1ccc(-n2nc(C(=O)Nc3ccc(F)c(F)c3F)nc2-c2cc(OC)c(OC)c(OC)c2)cc1 | 51.5 | 101 | 101 | 103 | 73.6 | 90 | 98.2 | 78.8 | 86.9 | 93 | 85.7 | 82.3 | 71.6 | 87.2 | 60.5 | 91.6 | 85.2 | 79.6 | 90 | 89.9 | growth at 10 µM (SN12C): 86.5%; growth at 10 µM (K562): 90.7%; growth at 10 µM (HCC 2998): 94.6%; growth at 10 µM (UACC-62): 89.7%; growth at 10 µM (SK-MEL-5): 87%; growth at 10 µM (SF-539): 87.9%; growth at 10 µM (SK-MEL-28): 86.7%; growth at 10 µM (MDA-MB-468): 90.2%; growth at 10 µM (SNB-19): 88.3%; growth at 10 µM (SNB-75): 68.3% |
| CCOc1ccc(-n2nc(C(=O)NCc3ccccc3OC)nc2-c2cc(OC)c(OC)c(OC)c2)cc1 | -2.66 | 62.7 | 46.5 | 58 | 17.8 | 22.1 | 42.5 | 23.4 | 87.5 | 34.8 | 34.5 | 54.1 | 24.6 | 26.9 | 25.9 | 49.4 | 19.6 | 41.5 | 30.3 | 43.5 | IC50 [1]: 0.6 µM; growth at 10 µM (SN12C): 39.7%; growth at 10 µM (K562): 22.1%; growth at 10 µM (HCC 2998): 57.5%; growth at 10 µM (UACC-62): 37%; growth at 10 µM (SK-MEL-5): -1.22%; growth at 10 µM (SF-539): 49.2%; growth at 10 µM (SK-MEL-28): 36.6%; inhibition (HepG2): 85.6%; growth at 10 µM (MDA-MB-468): 72.4%; growth at 10 µM (SNB-19): 45.2%; growth at 10 µM (SNB-75): 30% |
